Experimental data as given in ChEMBL document CHEMBL1138790, “Second-generation lymphocyte function-associated antigen-1 inhibitors: 1H-imidazo[1,2-alpha]imidazol-2-one derivatives” (J Med Chem, 2004).

Legend:
[1] = target: T1, Intercellular adhesion molecule (ICAM-1), Integrin alpha-L/beta-2 (Homo sapiens, UniProt P05107+P20701); assay: Dissociation constant for human Lymphocyte function associated antigen 1 in LFA-1/ICAM-1 binding assay; format: protein-complex assay
Cell line [2] = assay: cells; format: functional, cell-based; settings: Homo sapiens, Blood
[3] = target: T1, Intercellular adhesion molecule (ICAM-1), Integrin alpha-L/beta-2; assay: Dissociation constant against human Lymphocyte function associated antigen1 in LFA-1/ICAM-1 binding assay; format: protein-complex assay
[4] = Concentration of compound required for 50% inhibition of aggregation of JY cell lines; format: functional, cell-based; settings: Homo sapiens
[5] = target: T1, Intercellular adhesion molecule (ICAM-1), Integrin alpha-L/beta-2; assay: Dissociation constant for human Lymphocyte function associated antigen1 in LFA-1/ICAM-1 binding assay
Mus musculus = species: Mus musculus; assay: tissue or blood; format: functional, organism-based
[6] = Maximum plasma concentration present after 4 hours of administration of compound of at 100 mg/kg; format: ADME, organism-based, Homo sapiens; design: dose 100 mg/kg; settings: read-out: Concentration
How it was run: (§1)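 Mice in the SEB-induced IL-2 production experiment were dosed orally at 30 or 100 mg/kg. Plasma drug concentration was measured 4 h after dosing and reported in ng/mL.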

Cell line [7] = assay: Concentration required for irreversible binding to human liver microsomes; format: functional
[8] = Concentration required for inhibition of aggregation of JY cell line; format: functional, cell-based; settings: Homo sapiens
[9] = Maximum plasma concentration present after 4 hours of administration of compound of at 30 mg/kg; format: ADME, organism-based, Homo sapiens; design: dose 30 mg/kg; settings: read-out: Concentration
[10] = target: T1, Intercellular adhesion molecule (ICAM-1), Integrin alpha-L/beta-2; assay: Dissociation constant for human Lymphocyte function-associated antigen-1 in LFA-1/ICAM-1 binding assay; format: protein-complex assay
[11] = Maximum plasma concentration present after 4 hours of administration of compound of concentration 100 mg/kg; format: ADME, organism-based, Homo sapiens; design: dose 100 mg/kg; settings: read-out: Concentration; how it was run: as §1
[12] = Maximum plasma concentration present after 4 hours of administration of compound at 30 mg/kg; format: ADME, organism-based, Homo sapiens; design: dose 30 mg/kg; settings: read-out: Concentration
[13] = Concentration required to inhibit aggregation of JY cells; format: functional, cell-based; settings: Homo sapiens

T1 sequence (P20701 whole entry): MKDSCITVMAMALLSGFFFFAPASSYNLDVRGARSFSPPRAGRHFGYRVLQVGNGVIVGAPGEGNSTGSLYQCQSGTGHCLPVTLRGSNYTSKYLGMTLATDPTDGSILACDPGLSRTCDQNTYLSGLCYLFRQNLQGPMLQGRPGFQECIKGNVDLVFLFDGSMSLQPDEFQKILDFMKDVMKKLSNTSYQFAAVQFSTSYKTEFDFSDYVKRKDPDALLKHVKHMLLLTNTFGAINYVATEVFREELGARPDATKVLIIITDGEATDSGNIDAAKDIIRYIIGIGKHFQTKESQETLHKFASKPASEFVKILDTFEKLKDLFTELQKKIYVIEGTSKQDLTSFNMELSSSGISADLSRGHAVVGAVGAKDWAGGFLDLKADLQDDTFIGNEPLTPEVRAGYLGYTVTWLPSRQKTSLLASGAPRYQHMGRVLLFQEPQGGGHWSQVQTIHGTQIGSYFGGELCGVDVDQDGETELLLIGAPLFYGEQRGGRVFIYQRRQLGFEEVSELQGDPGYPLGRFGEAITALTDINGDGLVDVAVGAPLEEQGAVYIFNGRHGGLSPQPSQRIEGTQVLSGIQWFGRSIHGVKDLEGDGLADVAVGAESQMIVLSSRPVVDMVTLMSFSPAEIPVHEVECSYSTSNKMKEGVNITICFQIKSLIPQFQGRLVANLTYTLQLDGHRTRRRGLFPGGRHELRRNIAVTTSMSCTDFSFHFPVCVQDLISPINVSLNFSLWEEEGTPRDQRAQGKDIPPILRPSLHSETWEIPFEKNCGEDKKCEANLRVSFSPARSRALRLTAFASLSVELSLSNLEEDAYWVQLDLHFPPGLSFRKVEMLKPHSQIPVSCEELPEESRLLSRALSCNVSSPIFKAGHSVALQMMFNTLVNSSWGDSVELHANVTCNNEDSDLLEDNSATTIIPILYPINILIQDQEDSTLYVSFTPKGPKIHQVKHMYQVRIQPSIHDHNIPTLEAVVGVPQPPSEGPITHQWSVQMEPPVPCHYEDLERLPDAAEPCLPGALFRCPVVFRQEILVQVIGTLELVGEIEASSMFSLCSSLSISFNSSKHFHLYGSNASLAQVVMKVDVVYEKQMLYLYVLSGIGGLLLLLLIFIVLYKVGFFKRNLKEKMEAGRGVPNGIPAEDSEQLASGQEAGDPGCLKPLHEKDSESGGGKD
T1 sequence (P05362 whole entry, further chain): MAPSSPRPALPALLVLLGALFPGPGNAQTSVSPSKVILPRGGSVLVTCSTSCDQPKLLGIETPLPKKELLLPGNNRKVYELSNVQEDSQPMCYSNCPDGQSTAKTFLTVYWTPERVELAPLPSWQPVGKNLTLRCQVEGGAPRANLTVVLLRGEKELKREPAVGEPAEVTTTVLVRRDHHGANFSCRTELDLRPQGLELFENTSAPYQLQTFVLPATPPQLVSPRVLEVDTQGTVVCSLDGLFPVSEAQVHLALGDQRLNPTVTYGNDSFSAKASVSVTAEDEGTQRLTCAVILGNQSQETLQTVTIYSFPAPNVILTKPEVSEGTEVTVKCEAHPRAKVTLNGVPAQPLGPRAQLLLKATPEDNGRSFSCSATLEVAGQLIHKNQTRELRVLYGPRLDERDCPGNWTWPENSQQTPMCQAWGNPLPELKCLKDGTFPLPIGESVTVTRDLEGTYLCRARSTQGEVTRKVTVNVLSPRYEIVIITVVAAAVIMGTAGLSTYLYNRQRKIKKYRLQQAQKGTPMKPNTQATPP
T1 sequence (P05107 whole entry): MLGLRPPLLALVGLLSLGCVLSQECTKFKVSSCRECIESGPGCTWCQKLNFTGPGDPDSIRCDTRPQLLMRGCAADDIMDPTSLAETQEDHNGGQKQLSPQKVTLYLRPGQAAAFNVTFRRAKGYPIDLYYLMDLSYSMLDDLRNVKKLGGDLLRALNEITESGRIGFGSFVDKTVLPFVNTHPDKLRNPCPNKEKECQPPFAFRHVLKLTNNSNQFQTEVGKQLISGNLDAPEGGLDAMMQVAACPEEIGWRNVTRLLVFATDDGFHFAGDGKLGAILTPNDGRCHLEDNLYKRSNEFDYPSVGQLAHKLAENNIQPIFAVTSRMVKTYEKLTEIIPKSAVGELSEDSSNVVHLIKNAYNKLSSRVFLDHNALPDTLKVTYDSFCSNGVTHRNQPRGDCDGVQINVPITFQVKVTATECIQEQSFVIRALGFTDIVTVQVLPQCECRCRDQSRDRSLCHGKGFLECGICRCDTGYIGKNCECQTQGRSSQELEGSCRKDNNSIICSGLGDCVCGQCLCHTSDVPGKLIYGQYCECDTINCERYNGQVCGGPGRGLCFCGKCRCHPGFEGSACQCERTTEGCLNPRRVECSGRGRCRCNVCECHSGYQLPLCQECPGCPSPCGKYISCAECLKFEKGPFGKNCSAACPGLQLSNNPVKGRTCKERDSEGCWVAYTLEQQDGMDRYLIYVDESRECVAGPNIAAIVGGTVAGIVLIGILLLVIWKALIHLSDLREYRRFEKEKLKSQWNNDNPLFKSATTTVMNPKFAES

SMILES: COCCCS(=O)(=O)c1cnc2n1[C@](C)(Cc1ccc(Br)cc1)C(=O)N2c1cc(Cl)cc(Cl)c1
- Kd [1]: 0.02 µM

SMILES: CC1(Cc2ccc(Br)cc2)C(=O)N(c2cc(Cl)cc(Cl)c2)c2nc(I)cn21 (centres undefined)
- Kd [1]: > 20 µM

SMILES: CC1(Cc2ccc(Br)cc2)C(=O)N(c2cc(Cl)cc(Cl)c2)c2nnnn21 (centres undefined)
- Kd [1]: 0.11 µM

SMILES: CC1(Cc2ccc(Br)cc2)C(=O)N(c2cc(Cl)cc(Cl)c2)c2ncc(I)n21 (centres undefined)
- Kd [1]: 0.41 µM

SMILES: CC1(Cc2ccc(Br)cc2)C(=O)N(c2cc(Cl)cc(Cl)c2)c2nc(Br)cn21 (centres undefined)
- Kd [1]: 0.63 µM

SMILES: C[C@@]1(Cc2ccc(Br)cc2)C(=O)N(c2cc(Cl)cc(Cl)c2)c2ncc(S(=O)(=O)CCCO)n21
- Kd [1]: 0.01 µM
- IC50 (Cell line [2]): 10.4 µM
- Kd [3]: 0.1 µM
- IC50 [4]: 0.09 µM
- Kd [5]: 0.01 µM

SMILES: C[C@@]1(Cc2ccc(Br)cc2)C(=O)N(c2cc(Cl)cc(Cl)c2)c2ncc(S(=O)(=O)CCCCO)n21
- Kd [1]: 0.01 µM

SMILES: CC1(Cc2ccc(Br)cc2)C(=O)N(c2cc(Cl)cc(Cl)c2)c2ncc(C#N)n21 (centres undefined)
- Kd [1]: 0.19 µM

SMILES: Cc1cnc2n1C(C)(Cc1ccc(Br)cc1)C(=O)N2c1cc(Cl)cc(Cl)c1 (centres undefined)
- Kd [1]: 0.34 µM

SMILES: CC(=O)NCCCS(=O)(=O)c1cnc2n1[C@](C)(Cc1ccc(Br)cc1)C(=O)N2c1cc(Cl)cc(Cl)c1
- Kd [1]: 0.03 µM
- IC50 (Cell line [2]): 9.5 µM
- Kd [3]: 0.07 µM
- IC50 [4]: 0.35 µM
- IC50 (Mus musculus): 9.5 µM

SMILES: CC1(Cc2ccc(Br)cc2)C(=O)N(c2cc(Cl)cc(Cl)c2)c2nncn21 (centres undefined)
- Kd [1]: 0.04 µM

SMILES: CC1(Cc2ccc(Br)cc2)C(=O)N(c2cc(Cl)cc(Cl)c2)c2ncc(S(C)(=O)=O)n21 (centres undefined)
- Kd [1]: 0.07 µM

SMILES: C[C@@]1(Cc2ccc(Br)cc2)C(=O)N(c2cc(Cl)cc(Cl)c2)c2ncc(S(=O)(=O)CCO)n21
- Kd [1]: 0.04 µM

SMILES: C[C@@]1(Cc2ccc(Br)cc2)C(=O)N(c2cc(Cl)cc(Cl)c2)c2nccn21
- Kd [1]: 0.01 µM
- Cmax [6]: 0.155 µg/mL
- Activity (Cell line [7]): 114 pM/min/ml
- IC50 [8]: 1.2 µM
- Cmax [9]: 0.025 µg/mL

SMILES: CC1(Cc2ccc(Br)cc2)C(=O)N(c2cc(Cl)cc(Cl)c2)c2nc(S(C)(=O)=O)cn21 (centres undefined)
- Kd [1]: 0.92 µM

SMILES: C[C@@]1(Cc2ccc(Br)cc2)C(=O)N(c2cc(Cl)cc(Cl)c2)c2ncc(S(=O)(=O)N3CCOCC3)n21
- Kd [1]: 0.02 µM

SMILES: C[C@@]1(Cc2ccc(Br)cc2)C(=O)N(c2cc(Cl)cc(Cl)c2)c2ncc(S(=O)(=O)CCCN)n21
- Kd [1]: 0.17 µM

SMILES: C[C@@]1(Cc2ccc(Br)cc2)C(=O)N(c2cc(Cl)cc(Cl)c2)c2ncc(S(=O)(=O)N3CCNCC3)n21
- Kd [1]: 0.05 µM
- IC50 (Cell line [2]): 27.8 µM
- Kd [3]: 0.4 µM
- IC50 [4]: 0.38 µM
- IC50 (Mus musculus): 27.8 µM

SMILES: CC(=O)OCCCCS(=O)(=O)c1cnc2n1[C@](C)(Cc1ccc(Br)cc1)C(=O)N2c1cc(Cl)cc(Cl)c1
- Kd [1]: 0.03 µM

SMILES: C[C@@]1(Cc2ccc(Br)cc2)C(=O)N(c2cc(Cl)cc(Cl)c2)c2ncc(S(=O)(=O)N3CCC(O)CC3)n21
- Kd [1]: 0.008 µM
- IC50 (Cell line [2]): 4.6 µM
- Kd [3]: 0.04 µM
- IC50 [4]: 0.03 µM
- Kd [10]: 0.009 µM
- IC50 (Mus musculus): 4.6 µM

SMILES: CNCCCS(=O)(=O)c1cnc2n1[C@](C)(Cc1ccc(Br)cc1)C(=O)N2c1cc(Cl)cc(Cl)c1
- Kd [1]: 0.15 µM

SMILES: CC(=O)OCCCS(=O)(=O)c1cnc2n1[C@](C)(Cc1ccc(Br)cc1)C(=O)N2c1cc(Cl)cc(Cl)c1
- Kd [1]: 0.01 µM
- IC50 (Cell line [2]): 7 µM
- Kd [3]: 0.04 µM
- IC50 [4]: 0.37 µM

SMILES: C[C@]1(Cc2ccc(Br)cc2)C(=O)N(c2cc(Cl)cc(Cl)c2)c2nccn21
- Kd [1]: > 7 µM

SMILES: C[C@@]1(Cc2ccc(Br)cc2)C(=O)N(c2cc(Cl)cc(Cl)c2)c2ncc(S(=O)(=O)N3CCCCC3)n21
- Kd [1]: 0.05 µM

SMILES: COc1cnc2n1C(C)(Cc1ccc(Br)cc1)C(=O)N2c1cc(Cl)cc(Cl)c1 (centres undefined)
- Kd [1]: 0.36 µM

SMILES: CC1(Cc2ccc(Br)cc2)C(=O)N(c2cc(Cl)cc(Cl)c2)c2ncc(Br)n21 (centres undefined)
- Kd [1]: 0.18 µM

SMILES: CC1(Cc2ccc(Br)cc2)C(=O)N(c2cc(Cl)cc(Cl)c2)c2nc(C#N)cn21 (centres undefined)
- Kd [1]: 0.28 µM

SMILES: C[C@@]1(Cc2ccc(Br)cc2)C(=O)N(c2cc(Cl)cc(Cl)c2)c2ncc(S(C)(=O)=O)n21
- Kd [1]: 0.05 µM
- IC50 [8]: 0.26 µM
- Cmax [11]: 14.4 µg/mL
- Cmax [12]: 2.8 µg/mL

SMILES: CN1C(=O)N(c2cc(Cl)cc(Cl)c2)C(=O)[C@@]1(C)Cc1ccc(Br)cc1
- Activity (Cell line [7]): 141 pM/min/mg
- IC50 [13]: 0.24 µM

SMILES: C[C@@]1(Cc2ccc(Br)cc2)C(=O)N(c2cc(Cl)cc(Cl)c2)c2ncc(S(=O)(=O)N3CCCC(O)C3)n21 (some centres undefined)
- Kd [1]: 0.07 µM

SMILES: C[C@@]1(Cc2ccc(Br)cc2)C(=O)N(c2cc(Cl)cc(Cl)c2)c2ncc(S(=O)(=O)N3CCC(=O)CC3)n21
- Kd [1]: 0.01 µM
- IC50 (Cell line [2]): 5.5 µM
- Kd [3]: 0.3 µM
- IC50 [4]: 0.25 µM
- IC50 (Mus musculus): 5.5 µM

SMILES: CC1(Cc2ccc(Br)cc2)C(=O)N(c2cc(Cl)cc(Cl)c2)c2nccn21 (racemic)
- Kd [1]: 0.38 µM
